Data on 44 compounds can be found in ChEMBL document CHEMBL4177719, “Synthesis and evaluation of biaryl derivatives for structural characterization of selective monoamine oxidase B inhibitors toward Parkinson's disease therapy” (Bioorg Med Chem, 2018).

In test [1] the target is T1, Amine oxidase [flavin-containing] B (Homo sapiens, UniProt P27338).
T1 sequence (P27338 whole entry): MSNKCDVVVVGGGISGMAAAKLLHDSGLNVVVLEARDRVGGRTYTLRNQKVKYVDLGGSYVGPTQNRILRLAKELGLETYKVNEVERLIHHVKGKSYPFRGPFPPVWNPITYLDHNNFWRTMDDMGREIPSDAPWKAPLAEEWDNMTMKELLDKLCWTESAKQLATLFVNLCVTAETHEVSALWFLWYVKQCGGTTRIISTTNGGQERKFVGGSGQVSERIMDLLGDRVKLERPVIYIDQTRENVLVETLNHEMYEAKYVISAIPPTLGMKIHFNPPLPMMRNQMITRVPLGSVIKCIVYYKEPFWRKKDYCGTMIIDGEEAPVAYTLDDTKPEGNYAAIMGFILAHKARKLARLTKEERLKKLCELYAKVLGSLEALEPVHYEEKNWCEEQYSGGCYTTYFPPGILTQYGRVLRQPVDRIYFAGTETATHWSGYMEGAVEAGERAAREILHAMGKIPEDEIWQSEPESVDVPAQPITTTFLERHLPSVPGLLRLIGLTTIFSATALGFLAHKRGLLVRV
As to the kind of experiment: Inhibition of recombinant human MAO-B using benzylamine as substrate preincubated for 15 mins followed by substrate addition measured after 20 mins by amplex red reagent based spectrophotometric assay.

The target of test [2] is T2, Amine oxidase [flavin-containing] A (Homo sapiens, UniProt P21397).
T2 sequence (P21397 whole entry): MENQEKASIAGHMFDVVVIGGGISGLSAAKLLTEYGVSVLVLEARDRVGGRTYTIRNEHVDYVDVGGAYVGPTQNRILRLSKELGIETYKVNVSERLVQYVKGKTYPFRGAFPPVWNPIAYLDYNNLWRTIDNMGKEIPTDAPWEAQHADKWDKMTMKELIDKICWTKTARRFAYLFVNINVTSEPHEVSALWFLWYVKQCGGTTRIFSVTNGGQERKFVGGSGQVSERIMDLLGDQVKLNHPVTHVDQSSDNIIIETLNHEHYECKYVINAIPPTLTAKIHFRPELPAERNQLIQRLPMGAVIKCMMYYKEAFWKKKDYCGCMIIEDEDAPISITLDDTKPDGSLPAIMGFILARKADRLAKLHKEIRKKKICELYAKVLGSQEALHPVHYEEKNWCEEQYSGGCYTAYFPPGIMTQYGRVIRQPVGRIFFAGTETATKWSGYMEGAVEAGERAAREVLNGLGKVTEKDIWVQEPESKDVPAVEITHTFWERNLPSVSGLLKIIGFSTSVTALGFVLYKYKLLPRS
The test is described as follows: Inhibition of recombinant human MAO-A using p-tyramine as substrate preincubated for 15 mins followed by substrate addition measured after 20 mins by amplex red reagent based spectrophotometric assay. The gist of the method:
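Recombinant human MAO-A with compounds at final 10⁻⁵–10 µM, preincubated 15 min at 37 °C in 50 mM sodium phosphate, pH 7.4. Reaction started by adding 200 µM Amplex Red, 2 U/mL horseradish peroxidase and 2 mM p-tyramine. IC50 came from dose-response curves in quadruplicate, as mean ± S.E.M.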

A further test is filed under the species Homo sapiens. The test is described as follows: Selectivity index, ratio of IC50 for recombinant human MAO-A to IC50 for recombinant human MAO-B.

As a reminder, the IC50 is the concentration that inhibits the measured activity by half. As for `NCc1ccc(OCc2ccc(F)cc2)cc1`, the figures for the concentration for half-maximal inhibition (IC50) in test [1] and in test [2] were 452 nM and above 100 µM, respectively. The Ratio IC50 in the test listed under Homo sapiens is above 220.
For `NCc1ccc(OCc2cccc(C(F)(F)F)c2)cc1`, in that order: 387 nM, above 100 µM and above 250.
In the same order, the values of `Nc1ccc(OCc2ccc(C(F)(F)F)cc2)cc1` are 402 nM, above 100 µM and above 240.
With `Nc1ccc(OCc2ccccc2C(F)(F)F)cc1`, the half-maximal inhibitory concentration (IC50) in test [1] was above 10000 nM; in test [2], above 100 µM.
As to `NCCc1ccc(OCc2ccccc2Cl)cc1`, the IC50 in test [1] is 2850 nM; in test [2] it was above 10 µM. In addition, the Ratio IC50 in the test filed under Homo sapiens is above 3.5.
In the same order, the values of `COc1cccc(COc2ccc(CCN)cc2)c1` are 305 nM, above 10 µM and above 33.
As to `NC(=O)c1ccc(OCc2ccc(C(F)(F)F)cc2)cc1`, the concentration for half-maximal inhibition (IC50) was 642 nM in test [1] and above 100 µM in test [2]. Further, the Ratio IC50 in the test filed under Homo sapiens was above 150.
Regarding `NC(=O)c1ccc(OCc2ccccc2C(F)(F)F)cc1`, the half-inhibitory concentration (IC50) was 2020 nM in test [1] and above 100 µM in test [2]. In addition, the Ratio IC50 in the test listed under Homo sapiens was above 49.
In the same order, the values of `NCc1ccc(OCc2ccc(C(F)(F)F)cc2)cc1` are 136 nM, above 100 µM and above 730.
In the case of `NC(=O)c1ccc(OCc2cccc(F)c2)cc1`, the 50% inhibitory concentration (IC50) in test [1] was 1550 nM; in test [2], above 100 µM. In addition, the Ratio IC50 in the test listed under Homo sapiens was above 65.
For `NCCc1ccc(OCc2ccc(Cl)cc2)cc1`, in that order: 59 nM, above 100 µM and above 1600.
`CC(=O)N[C@H]1CC(=O)N(c2ccc(OCc3cccc(F)c3)cc2)C1` [SEMBRAGILINE]: the IC50 in test [1] is 16 nM.
As to `NCCc1ccc(-c2ccccc2Cl)cc1`, the IC50 in test [1] is 8340 nM; in test [2] it was above 10 µM. Moreover, in the test filed under Homo sapiens, the Ratio IC50 was above 1.2.
In the same order, the values of `COc1cccc(COc2ccc(CN)cc2)c1` are 175 nM, above 30 µM and above 170.
In the same order, the values of `NCCc1ccc(OCc2cccc(F)c2)cc1` are 193 nM, above 100 µM and above 510.
For `NC(=O)c1ccc(OCc2cccc(C(F)(F)F)c2)cc1`, in that order: 1110 nM, above 100 µM and above 90.
Regarding `NCCc1ccc(OCc2cccc(C(F)(F)F)c2)cc1`, the concentration for half-maximal inhibition (IC50) was 110 nM in test [1] and above 100 µM in test [2]. Besides, the Ratio IC50 in the test listed under Homo sapiens is above 900.
Consider `COc1ccc(-c2ccc(CCN)cc2)cc1`, for which the results for the IC50 in test [1] and in test [2] were 5760 nM and above 10 µM, respectively. Further, in the test listed under Homo sapiens, the Ratio IC50 is above 1.7.
Consider `NCc1ccc(OCc2cccc(Cl)c2)cc1`, for which the concentration for half-maximal inhibition (IC50) in test [1] is 257 nM; in test [2], above 100 µM. Besides, the Ratio IC50 in the test filed under Homo sapiens is above 380.
In the same order, the values of `NCCc1ccc(-c2ccc(F)cc2)cc1` are 6810 nM, above 10 µM and above 1.5.
For `NC(=O)c1ccc(OCc2ccc(F)cc2)cc1`, in that order: 271 nM, above 100 µM and above 360.
Take `NCc1ccc(OCc2ccccc2C(F)(F)F)cc1`: the figures for the IC50 in test [1] and in test [2] were 3150 nM and above 100 µM, respectively. Moreover, the Ratio IC50 in the test listed under Homo sapiens is above 32.
Take `NCCc1ccc(-c2ccccc2F)cc1`: the figures for the IC50 in test [1] and in test [2] were above 10000 nM and above 10 µM, respectively.
Take `NCc1ccc(OCc2ccccc2)cc1`: the values for the IC50 in test [1] and in test [2] were 3230 nM and above 100 µM, respectively. Also, the Ratio IC50 in the test listed under Homo sapiens was above 31.
Consider `NCc1ccc(OCc2ccc(Cl)cc2)cc1`, for which the IC50 in test [1] is 440 nM; in test [2], above 30 µM. Moreover, the Ratio IC50 in the test listed under Homo sapiens is above 68.
For `Nc1ccc(OCc2cccc(C(F)(F)F)c2)cc1`, in that order: 1510 nM, above 100 µM and above 66.
For `NCCc1ccc(-c2ccc(Cl)cc2)cc1`, in that order: 625 nM, above 10 µM and above 16.
As to `COc1cccc(-c2ccc(CCN)cc2)c1`, the IC50 is 5000 nM in test [1] and above 10 µM in test [2]. In addition, in the test listed under Homo sapiens, the Ratio IC50 is above 1.9.
In the same order, the values of `NCCc1ccc(-c2ccc(C(F)(F)F)cc2)cc1` are 41 nM, above 10 µM and above 240.
Take `NCCc1ccc(-c2cccc(F)c2)cc1`: the IC50 in test [1] is above 10000 nM; in test [2], above 10 µM.
Turning to `NCCc1ccc(OCc2cccc(Cl)c2)cc1`, the IC50 was 62 nM in test [1] and above 100 µM in test [2]. In the test listed under Homo sapiens, the Ratio IC50 was above 1600.
For `NCCc1ccc(-c2cccc(Cl)c2)cc1`, in that order: 2110 nM, above 10 µM and above 4.7.
For `NCCc1ccc(OCc2ccc(F)cc2)cc1`, in that order: 109 nM, above 100 µM and above 910.
`NCCc1ccc(OCc2ccccc2C(F)(F)F)cc1`: the IC50 is 1800 nM in test [1] and above 100 µM in test [2]. Moreover, the Ratio IC50 in the test filed under Homo sapiens is above 55.
For `NCCc1ccc(-c2cccc(C(F)(F)F)c2)cc1`, in that order: 1570 nM, above 10 µM and above 6.4.
In the same order, the values of `NC(=O)c1ccc(OCc2ccccc2F)cc1` are 1050 nM, above 100 µM and above 95.
For `Nc1ccc(OCc2cccc(F)c2)cc1`, in that order: 2480 nM, above 100 µM and above 40.
Regarding `Nc1ccc(OCc2ccc(F)cc2)cc1`, the IC50 in test [1] was 3320 nM; in test [2] it was above 100 µM. Further, in the test listed under Homo sapiens, the Ratio IC50 is above 30.
Consider `NCc1ccc(OCc2cccc(F)c2)cc1`, for which the half-inhibitory concentration (IC50) was 926 nM in test [1] and above 100 µM in test [2]. Besides, the Ratio IC50 in the test filed under Homo sapiens is above 100.
On to `COc1ccc(CN[C@@H](C)C(N)=O)cc1`, for which the concentration for half-maximal inhibition (IC50) in test [1] is above 10000 nM; in test [2], above 10 µM.
For `NCCc1ccc(OCc2ccccc2F)cc1`, the IC50 is 396 nM in test [1] and above 10 µM in test [2]. For the same compound, the Ratio IC50 in the test filed under Homo sapiens is above 25.
With `Nc1ccc(OCc2ccccc2F)cc1`, the IC50 is above 10000 nM in test [1] and above 30 µM in test [2].
As to `COc1ccc(COc2ccc(CN)cc2)cc1`, the IC50 in test [1] is 283 nM; in test [2] it was above 100 µM. Besides, the Ratio IC50 in the test filed under Homo sapiens is above 350.
As for `NCc1ccc(OCc2ccccc2F)cc1`, the half-inhibitory concentration (IC50) was 1460 nM in test [1] and above 100 µM in test [2]. Moreover, the Ratio IC50 in the test filed under Homo sapiens is above 68.
